The values below come from ChEMBL document CHEMBL1145801, “Inhibition of Cdc25 phosphatases by indolyldihydroxyquinones” (J Med Chem, 2003).

Test [1] in a line: Inhibitory constant of compound against Cdc25 phosphatase was determined.
Test [2] addresses T1, M-phase inducer phosphatase 2 (Homo sapiens, UniProt P30305).
T1 sequence (P30305 whole entry): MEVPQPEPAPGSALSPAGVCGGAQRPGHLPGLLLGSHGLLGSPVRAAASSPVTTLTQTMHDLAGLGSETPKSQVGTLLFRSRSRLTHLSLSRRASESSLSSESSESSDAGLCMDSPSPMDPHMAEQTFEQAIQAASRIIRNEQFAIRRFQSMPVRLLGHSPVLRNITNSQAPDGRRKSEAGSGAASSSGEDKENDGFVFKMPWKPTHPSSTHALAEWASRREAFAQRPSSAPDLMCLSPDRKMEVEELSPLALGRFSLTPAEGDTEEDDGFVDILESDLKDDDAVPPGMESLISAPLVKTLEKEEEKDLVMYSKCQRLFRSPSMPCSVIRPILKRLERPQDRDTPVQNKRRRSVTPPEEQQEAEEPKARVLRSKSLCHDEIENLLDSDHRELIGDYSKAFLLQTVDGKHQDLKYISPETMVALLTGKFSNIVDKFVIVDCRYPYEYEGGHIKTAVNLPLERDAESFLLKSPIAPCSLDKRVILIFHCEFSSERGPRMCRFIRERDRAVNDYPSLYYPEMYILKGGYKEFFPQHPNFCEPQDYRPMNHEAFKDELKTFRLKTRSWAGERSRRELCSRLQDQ
The test is described as follows: Eight point inhibitory concentration against Cell division cycle 25B was determined. In short, it runs like this: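 Cdc25B activity read by UV-vis at 477 nm as product formed from 3-O-methylfluorescein phosphate (mFP) at 50 μM (~5 × Km), time-dependent, initial-velocity conditions (2–5% turnover); eight inhibitor concentrations, IC50 fitted to eq 1. Each reaction compared with a simultaneous no-inhibitor control; selected compounds run in duplicate.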

In test [3] the target is M-phase inducer phosphatase 2 (Homo sapiens, UniProt P30305, M545A). As to the kind of experiment: Inhibitory concentration of compound against mutant M531A of Cell division cycle 25B was determined. In short, it runs like this: (§1)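 Cdc25B catalytic-domain point mutants, a truncated form and wild type were assayed with 3-O-methylfluorescein phosphate as substrate, monitored at 477 nm under initial velocity conditions. Values are the mean of two separate determinations.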

The target in test [4] is M-phase inducer phosphatase 2 (Homo sapiens, UniProt P30305, R496L). As to the kind of experiment: Inhibitory concentration of compound against mutant R482L of Cell division cycle 25B was determined. In short, it runs like this: as §1
Test [5] deals with M-phase inducer phosphatase 2 (Homo sapiens, UniProt P30305, F489A). As to the kind of experiment: Inhibitory concentration of compound against mutant F475A of Cell division cycle 25B was determined. In short, it runs like this:
as §1

Test [6] deals with M-phase inducer phosphatase 2 (Homo sapiens, UniProt P30305, R558L). The test is described as follows: Inhibitory concentration of compound against mutant R544L of Cell division cycle 25B was determined. In short, it runs like this: as §1
Test [7] deals with M-phase inducer phosphatase 2 (Homo sapiens, UniProt P30305, Y542F). The test is described as follows: Inhibitory concentration of compound against mutant Y528F of Cell division cycle 25B was determined. In short, it runs like this: as §1
In test [8] the target is M-phase inducer phosphatase 2 (Homo sapiens, UniProt P30305, E492Q). As to the kind of experiment: Inhibitory concentration of compound against mutant E478Q of Cell division cycle 25B was determined. In short, it runs like this:
as §1

Test [9] concerns the target T2, M-phase inducer phosphatase 2 (Homo sapiens) (UniProt P30305).
T2 sequence (whole entry): T1 sequence (P30305 whole entry)
The test is described as follows: Percent inhibition of cell division cycle 25B at 50 uM. In short, it runs like this: (§2)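 Single-point screen at 50 μM inhibitor against Cdc25A, Cdc25B or Cdc25C with 50 μM 3-O-methylfluorescein phosphate, product followed at 477 nm in time-dependent assays. Activity was compared with a simultaneous no-inhibitor control, and selected compounds were run in duplicate (average error ±7%).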

The target of test [10] is T3, M-phase inducer phosphatase 3 (Homo sapiens, UniProt P30307).
T3 sequence (P30307 whole entry): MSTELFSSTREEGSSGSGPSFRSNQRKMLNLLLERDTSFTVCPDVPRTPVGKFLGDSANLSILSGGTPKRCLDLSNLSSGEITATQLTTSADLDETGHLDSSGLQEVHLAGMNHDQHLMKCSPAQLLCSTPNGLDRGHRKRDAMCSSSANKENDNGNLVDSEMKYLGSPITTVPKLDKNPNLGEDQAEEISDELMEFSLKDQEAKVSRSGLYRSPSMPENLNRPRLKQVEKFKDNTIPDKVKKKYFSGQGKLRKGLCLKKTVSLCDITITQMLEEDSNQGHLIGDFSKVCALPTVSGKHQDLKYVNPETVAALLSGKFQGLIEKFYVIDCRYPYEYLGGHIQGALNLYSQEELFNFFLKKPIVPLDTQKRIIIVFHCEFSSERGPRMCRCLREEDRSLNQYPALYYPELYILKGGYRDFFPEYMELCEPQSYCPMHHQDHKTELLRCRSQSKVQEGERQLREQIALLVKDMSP
As to the kind of experiment: Eight point inhibitory concentration against Cell division cycle 25 degree C was determined. In short, it runs like this:
(§3)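 Phosphatase activity measured with 3-O-methylfluorescein phosphate at 50 μM (~5 × Km), product formation followed at 477 nm by UV-vis under initial velocity conditions (2–5% turnover) in time-dependent assays. Eight inhibitor concentrations were used, and IC50 was obtained by fitting to a dose–response equation.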

Test [11] concerns the target M-phase inducer phosphatase 2 (Homo sapiens, UniProt P30305, E488Q). As to the kind of experiment: Inhibitory concentration of compound against mutant E474Q of Cell division cycle 25B was determined. In short, it runs like this:
as §1

Test [12] concerns the target T4, M-phase inducer phosphatase 1 (Homo sapiens, UniProt P30304).
T4 sequence (P30304 whole entry): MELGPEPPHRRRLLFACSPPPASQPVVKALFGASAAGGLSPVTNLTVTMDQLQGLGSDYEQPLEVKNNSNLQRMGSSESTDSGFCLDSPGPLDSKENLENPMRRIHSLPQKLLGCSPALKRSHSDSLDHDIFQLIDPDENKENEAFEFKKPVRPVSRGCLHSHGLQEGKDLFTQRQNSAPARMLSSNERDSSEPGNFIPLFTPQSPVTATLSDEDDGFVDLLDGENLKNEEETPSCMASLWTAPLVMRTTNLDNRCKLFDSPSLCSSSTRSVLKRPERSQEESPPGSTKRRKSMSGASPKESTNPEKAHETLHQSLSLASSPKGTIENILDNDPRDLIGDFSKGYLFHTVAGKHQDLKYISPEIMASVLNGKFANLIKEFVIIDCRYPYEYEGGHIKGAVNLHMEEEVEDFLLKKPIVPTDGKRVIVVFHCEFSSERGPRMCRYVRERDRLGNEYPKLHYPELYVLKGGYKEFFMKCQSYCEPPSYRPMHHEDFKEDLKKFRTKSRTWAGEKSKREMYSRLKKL
As to the kind of experiment: Eight point inhibitory concentration against Cell division cycle 25A was determined. In short, it runs like this:
as §3

For test [13], the target named is T1, M-phase inducer phosphatase 2. As to the kind of experiment: Inhibitory constant of compound against Cell division cycle 25B was determined using mFP as a substrate.
The target is the same in test [14]. As to the kind of experiment: Inhibitory concentration of compound against Cell division cycle 25B was determined using CDK2-p-TpY/Cyclin A as a substrate. In short, it runs like this: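 Cdc25B dephosphorylation of 300 nM Cdk2-pTpY/CycA protein substrate was run in time-dependent assays at eight inhibitor concentrations to give IC50. Reactions were quenched with TCA, and bovine serum albumin carrier (1 mg/mL) was added only after the quench so that it was absent during inhibitor exposure.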

The target in test [15] is T5, M-phase inducer phosphatase 3 (Homo sapiens) (UniProt P30307).
T5 sequence (whole entry): T3 sequence (P30307 whole entry)
As to the kind of experiment: Percent inhibition of cell division cycle 25 degree C at 50 uM. In short, it runs like this: as §2

Test [16] addresses T6, M-phase inducer phosphatase 2 (Homo sapiens, UniProt P30305). As to the kind of experiment: Inhibitory concentration of compound against mutant WT of Cell division cycle 25B was determined. In short, it runs like this: as §1
For test [17], the target named is M-phase inducer phosphatase 2 (Homo sapiens, UniProt P30305, R506L). The test is described as follows: Inhibitory concentration of compound against mutant R492L of Cell division cycle 25B was determined. In short, it runs like this:
as §1

The target in test [18] is T7, M-phase inducer phosphatase 1 (Homo sapiens) (UniProt P30304).
T7 sequence (whole entry): T4 sequence (P30304 whole entry)
As to the kind of experiment: Percent inhibition of cell division cycle 25A at 50 uM. In short, it runs like this:
as §2

In test [19] the target is T6, M-phase inducer phosphatase 2. As to the kind of experiment: Inhibitory concentration of compound against truncated mutant of Cell division cycle 25B was determined. In short, it runs like this:
as §1

Sequence of M-phase inducer phosphatase 2 (Homo sapiens, UniProt P30305, R506L) (P30305 whole entry R506L): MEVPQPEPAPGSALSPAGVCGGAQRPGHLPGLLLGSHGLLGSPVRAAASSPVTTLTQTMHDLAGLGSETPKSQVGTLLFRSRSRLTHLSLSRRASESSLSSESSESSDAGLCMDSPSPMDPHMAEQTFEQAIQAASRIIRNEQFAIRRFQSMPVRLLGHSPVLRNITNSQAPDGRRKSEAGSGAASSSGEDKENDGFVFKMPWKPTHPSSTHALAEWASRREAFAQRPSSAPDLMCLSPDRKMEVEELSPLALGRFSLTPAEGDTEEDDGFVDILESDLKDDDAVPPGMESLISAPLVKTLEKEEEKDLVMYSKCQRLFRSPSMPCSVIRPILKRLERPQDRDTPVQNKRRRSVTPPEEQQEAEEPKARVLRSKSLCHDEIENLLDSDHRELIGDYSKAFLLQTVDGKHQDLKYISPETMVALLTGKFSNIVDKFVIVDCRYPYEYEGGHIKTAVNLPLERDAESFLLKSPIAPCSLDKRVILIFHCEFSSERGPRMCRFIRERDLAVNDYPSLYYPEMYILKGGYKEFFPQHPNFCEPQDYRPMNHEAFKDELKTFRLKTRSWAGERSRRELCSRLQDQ
Sequence of M-phase inducer phosphatase 2 (Homo sapiens, UniProt P30305, E488Q) (P30305 whole entry E488Q): as the sequence (P30305 whole entry R506L) above, with E488Q, L506R counted along it
Sequence of M-phase inducer phosphatase 2 (Homo sapiens, UniProt P30305, M545A) (P30305 whole entry M545A, the tested form may be a part): as the sequence (P30305 whole entry R506L) above, with L506R, M545A counted along it
Sequence of M-phase inducer phosphatase 2 (Homo sapiens, UniProt P30305, E492Q) (P30305 whole entry E492Q): as the sequence (P30305 whole entry R506L) above, with E492Q, L506R counted along it
Sequence of M-phase inducer phosphatase 2 (Homo sapiens, UniProt P30305, R558L) (P30305 whole entry R558L): as the sequence (P30305 whole entry R506L) above, with L506R, R558L counted along it
Sequence of M-phase inducer phosphatase 2 (Homo sapiens, UniProt P30305, R496L) (P30305 whole entry R496L): as the sequence (P30305 whole entry R506L) above, with R496L, L506R counted along it
Sequence of M-phase inducer phosphatase 2 (Homo sapiens, UniProt P30305, Y542F) (P30305 whole entry Y542F): as the sequence (P30305 whole entry R506L) above, with L506R, Y542F counted along it
Sequence of M-phase inducer phosphatase 2 (Homo sapiens, UniProt P30305, F489A) (P30305 whole entry F489A): as the sequence (P30305 whole entry R506L) above, with F489A, L506R counted along it

A word on the Ki: it is the equilibrium dissociation constant of an inhibitor or competing ligand from its target. For the compound `CC(C)=CCC/C(C)=C/CC/C(C)=C/Cc1c(Cl)cc(Cl)c2c(C3=C(O)C(O)=CC(=O)C3=O)c[nH]c12`, in test [1], the Ki worked out at 0.47 µM.

As usually defined, the IC50 is the point on the concentration scale where inhibition reaches its midpoint. As a reminder, the inhibition is the change of the read-out against control, counted positive when it falls. A high value points to strong suppression. Take `CC(C)=CCc1cccc2c(C3=C(O)C(O)=CC(=O)C3=O)c[nH]c12`: the IC50 was 5.6 µM in test [2]; 6.5 µM in test [3]; 40 µM in test [4]; over 50 µM in test [5]; 12 µM in test [6]; 15 µM in test [7]. Further, the IC50 in test [8] was 6.5 µM; in test [10], 15 µM; in test [11] it was over 50 µM; in test [12], 4.1 µM; in test [14], 28.2 µM; in [16], 6.4 µM. Besides, the figures for the IC50 in test [17] and in [19] were 11 µM and 33 µM, respectively. Moreover, the inhibition in test [9] was 99%; in test [15] it was 84%; in test [18] it was 100%. Further, the Ki in test [13] stood at 0.64 µM.
